Values after ≈ are worked out from the molar mass of the structure shown. Active and inactive are the calls of the source. The calls are words filed in the database; no cut-off is given here.
Experiments:
Candida albicans [1] = experiment: Antifungal activity against Candida albicans ATCC 2091 after 24 hrs by agar diffusion method; assay type: functional
Method in brief: (§1)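 Agar cup diffusion against the listed ATCC strains. Each compound was dissolved at 1 mg/mL in DMF, and 100 μL was placed in each cup. Plates were incubated at 37 C for 24 h, and the inhibition zone diameters were measured in mm.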

Escherichia coli = experiment: Antibacterial activity against Escherichia coli ATCC 35218 after 24 hrs by agar diffusion method; assay type: functional; method in brief: as §1
HeLa = experiment: Cytotoxicity against human HeLa cells after 72 hrs by MTT assay; assay type: functional, cell-based
Method in brief: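 HeLa cells were plated overnight at 37 C in 5% CO2. Samples were serially diluted 1:4 down the plate, with adriamycin and DMSO as controls. After 72 h, viability was read at 490 nm as MTS reduction to formazan. IC50 (μg/mL) was calculated from the dilution series.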

Klebsiella pneumoniae [2] = experiment: Antibacterial activity against Klebsiella pneumoniae ATCC 10032 after 24 hrs by agar diffusion method; assay type: functional, organism-based; method in brief: as §1
Staphylococcus aureus [3] = experiment: Antibacterial activity against Staphylococcus aureus ATCC 6538P after 24 hrs by agar diffusion method; assay type: functional; method in brief: as §1
Pseudomonas aeruginosa [4] = experiment: Antibacterial activity against Pseudomonas aeruginosa ATCC 9027 after 24 hrs by agar diffusion method; assay type: functional, organism-based; method in brief: as §1
Candida albicans [5] = experiment: Antifungal activity against Candida albicans ATCC 2091 at 10 mg/mL after 24 hrs by agar diffusion method; assay type: functional; conditions: ATCC 2091, 24 h, read-out: IZ
Method in brief: (§2)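 Reference drugs were tested in the same agar diffusion series at the stated loads: chloramphenicol 30 μg/disk, ciprofloxacin 5 μg/disk, erythromycin 15 μg/disk, and clotrimazole 10 mg/mL (100 μL). Plates were read at 37 C for 24 h, and inhibition zones were recorded in mm.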

Pseudomonas aeruginosa [6] = experiment: Antibacterial activity against Pseudomonas aeruginosa ATCC 9027 at 30 ug/disk after 24 hrs by agar diffusion method; assay type: functional; conditions: ATCC 9027, 24 h, read-out: IZ
Method in brief: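 Agar diffusion against P. aeruginosa ATCC 9027, using reference antibiotic disks at 30 μg/disk. Plates incubated at 37 C for 24 h, and the inhibition zone diameter read in mm.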

Staphylococcus aureus [7] = experiment: Antibacterial activity against Staphylococcus aureus ATCC 6538P at 30 ug/disk after 24 hrs by agar diffusion method; assay type: functional; conditions: read-out: IZ; method in brief: as §2
Klebsiella pneumoniae [8] = experiment: Antibacterial activity against Klebsiella pneumoniae ATCC 10032 at 30 ug/disk after 24 hrs by agar diffusion method; assay type: functional; conditions: ATCC 10032, 24 h, read-out: IZ; method in brief: as §2
[9] = system: Radical scavenging activity; experiment: Antioxidant activity assessed as DPPH radical scavenging activity after 30 mins by TLC […] assay; assay type: functional
Method in brief: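 TLC autographic DPPH assay. Samples at 1 mg/mL in MeOH were spotted at 6 μg each as 4 mm spots, with vitamin E as the positive control. The plate was sprayed with 0.2% (w/v) DPPH in MeOH, and scavenging spots were read 30 min after spraying.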

Staphylococcus aureus [10] = experiment: Antibacterial activity against Staphylococcus aureus ATCC 6538P at 15 ug/disk after 24 hrs by agar diffusion method; assay type: functional; conditions: read-out: IZ; method in brief: as §2
Pseudomonas aeruginosa [11] = experiment: microbe, parasite or virus in culture; conditions: ATCC 9027, 24 h, read-out: IZ

## NC(=O)CC1(O)C=C(Cl)C(=O)C(Cl)=C1 [DICHLOROVERONGIAQUINOL]
Candida albicans [1]
  Activity: inactive
Escherichia coli
  inhibition zone (IZ): 15 mm
HeLa
  IC50: 13 µg/mL (≈ 55.1 µM)

## COc1ccc(/C=C/C(=O)N[C@H](CCCNC(=N)N)C(=O)O)cc1Br
Candida albicans [1]
  Activity: inactive
Klebsiella pneumoniae [2]
  Activity: inactive
Staphylococcus aureus [3]
  Activity: inactive
Escherichia coli
  Activity: inactive
Pseudomonas aeruginosa [4]
  Activity: inactive

## Clc1ccccc1C(c1ccccc1)(c1ccccc1)n1ccnc1 [CLOTRIMAZOLE]
Candida albicans [5]
  zone of inhibition at 10000 µg/mL: 28 mm

## COC1=C(Br)[C@H](O)[C@@]2(C=C1Br)CC(C(=O)NCCCCNC(=N)N)=NO2 [PUREALDIN L]
Candida albicans [1]
  Activity: inactive
Staphylococcus aureus [3]
  inhibition zone (IZ): 5 mm

## O=C(N[C@H](CO)[C@H](O)c1ccc([N+](=O)[O-])cc1)C(Cl)Cl [CHLORAMPHENICOL]
Pseudomonas aeruginosa [6]
  zone of inhibition at 30 µg/disc: 7 mm
Staphylococcus aureus [7]
  zone of inhibition at 30 µg/disc: 9 mm
Klebsiella pneumoniae [8]
  zone of inhibition at 30 µg/disc: 10 mm

## COC1=C(Br)[C@H](O)[C@@]2(C=C1Br)CC(C(=O)NCCCCNC(=O)C1=NO[C@]3(C=C(Br)C(OC)=C(Br)[C@@H]3O)C1)=NO2 [AEROTHIONIN]
Candida albicans [1]
  Activity: inactive
Staphylococcus aureus [3]
  inhibition zone (IZ): 5 mm

## COc1c(Br)cc(/C=C/C(=O)N[C@H](CCCNC(=N)N)C(=O)O)cc1Br
Candida albicans [1]
  Activity: inactive
Klebsiella pneumoniae [2]
  Activity: inactive
Staphylococcus aureus [3]
  Activity: inactive
Escherichia coli
  Activity: inactive
Pseudomonas aeruginosa [4]
  Activity: inactive

## COc1ccc(O)c(CC(N)=O)c1Br [SUBEREAPHENOL]
Candida albicans [1]
  inhibition zone (IZ): 20 mm
Staphylococcus aureus [3]
  inhibition zone (IZ): 10 mm
Escherichia coli
  inhibition zone (IZ): 18 mm
[9]
  Activity: Active
HeLa
  IC50: 19 µg/mL (≈ 73.1 µM)

## CC[C@H]1OC(=O)[C@H](C)[C@@H](O[C@H]2C[C@@](C)(OC)[C@@H](O)[C@H](C)O2)[C@H](C)[C@@H](O[C@@H]2O[C@H](C)C[C@H](N(C)C)[C@H]2O)[C@](C)(O)C[C@@H](C)C(=O)[C@H](C)[C@@H](O)[C@]1(C)O [ERYTHROMYCIN]
Staphylococcus aureus [10]
  zone of inhibition at 15 µg/disc: 8 mm

## O=C(O)c1cn(C2CC2)c2cc(N3CCNCC3)c(F)cc2c1=O [CIPROFLOXACIN]
Pseudomonas aeruginosa [11]
  zone of inhibition at 5 µg/disc: 8 mm
